In brackets after ≈: the same amount, converted by molar mass.
What was measured:
[1] = Antioxidant activity assessed as superoxide radical scavenging activity at 0.5 mM by NBT reduction assay; assay type: functional
How it was run: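 Superoxide generated by an NADH/phenazine methosulphate system. The mix held 40 µl of 280 µM NADH, 40 µl of 80 µM NBT, 20 µl of 8 µM PMS, 10 µl of 1 mM sample in DMSO, and 0.1 M phosphate buffer pH 7.4 (concentrations are of the added solutions). Ran at room temperature, read formazan at 560 nm, and calculated %RSA = 100 − (OD test/OD control × 100).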

Aspergillus fumigatus = experiment: Antimicrobial activity against Aspergillus fumigatus at 100 ug/ml after 24 hrs by cup diffusion method; assay type: functional; conditions: for zone of inhibition at 100 µg/mL: read-out: DIZ
How it was run: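 Cup diffusion on potato dextrose agar plates inoculated with the fungus, with samples dissolved in DMSO. Incubated at 45 °C for A. fumigatus. Read the diameter of the clear zone of inhibition around the sample.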

Trichoderma viride = experiment: Antimicrobial activity against Trichoderma viride at 100 ug/ml after 24 hrs by cup diffusion method; assay type: functional; conditions: for zone of inhibition at 100 µg/mL: read-out: DIZ
How it was run: (§1)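 Cup diffusion on fungus-inoculated potato dextrose agar plates, with samples in DMSO. Incubated at 30 °C. Read the diameter of the clear inhibition zone surrounding the sample.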

Yarrowia lipolytica = experiment: Antimicrobial activity against Candida lipolytica at 100 ug/ml after 24 hrs by cup diffusion method; assay type: functional; conditions: for zone of inhibition at 100 µg/mL: read-out: DIZ; how it was run: as §1
Aspergillus niger = experiment: Antimicrobial activity against Aspergillus niger at 100 ug/ml after 24 hrs by cup diffusion method; assay type: functional; conditions: for zone of inhibition at 100 µg/mL: read-out: DIZ; how it was run: as §1
Leishmania major = experiment: Antileishmanial activity against Leishmania major promastigotes after 72 hrs; assay type: functional, organism-based
How it was run: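 Cultured Leishmania major parasites in M199 with 10% foetal bovine serum, 25 mM HEPES, and penicillin/streptomycin, at 24 °C with shaking. Harvested log-phase cells and diluted them to 2 × 10^6 cells/ml. Made 1 mg/ml DMSO stocks and serially diluted them in medium. Used DMSO as the negative control and amphotericin B as the positive control.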

Molecule | Activity [1] | zone of inhibition at 100 µg/mL (Aspergillus fumigatus) | zone of inhibition at 100 µg/mL (Trichoderma viride) | zone of inhibition at 100 µg/mL (Yarrowia lipolytica) | zone of inhibition at 100 µg/mL (Aspergillus niger) | IC50 (Leishmania major) | inhibition zone (IZ) (Aspergillus fumigatus) | inhibition zone (IZ) (Trichoderma viride) | inhibition zone (IZ) (Yarrowia lipolytica) | inhibition zone (IZ) (Aspergillus niger)
O=C(/C=C/c1ccc(-n2ccnc2)cc1)c1cc(Cl)ccc1Cl | 18.8% | 19 mm | 10 mm | 10 mm | 6 mm | 0.99 µg/mL (≈ 2.88 µM) |  |  |  | 
O=C(/C=C/c1ccc(-n2ccnc2)cc1)c1ccc(Cl)c(Cl)c1Cl | 2.4% | 10 mm | 6 mm | 6 mm | 1 mm | 0.63 µg/mL (≈ 1.67 µM) |  |  |  | 
O=C(/C=C/c1ccc(-n2ccnc2)cc1)c1ccccc1F | 79.2% | 17 mm | 5 mm | 5 mm | 3 mm | 0.98 µg/mL (≈ 3.35 µM) |  |  |  | 
NYSTATIN |  |  |  |  |  |  | 22 mm | 17 mm | 16 mm | 10 mm
O=C(/C=C/c1ccc(-n2ccnc2)cc1)c1c(F)cccc1F | 69.5% | 15 mm | 5 mm | 7 mm | 4 mm | 0.97 µg/mL (≈ 3.13 µM) |  |  |  | 
O=C(/C=C/c1ccc(-n2ccnc2)cc1)c1ccccc1 | 81.9% | 18 mm | 3 mm | 4 mm | 4 mm | 0.91 µg/mL (≈ 3.32 µM) |  |  |  | 
O=C(/C=C/c1ccc(-n2ccnc2)cc1)c1ccc(Cl)c(Cl)c1 | 0.4% | 10 mm | 6 mm | 7 mm | 2 mm | 0.99 µg/mL (≈ 2.88 µM) |  |  |  | 
O=C(/C=C/c1ccc(-n2ccnc2)cc1)c1ccc(F)c(F)c1 | 8.3% | 18 mm | 3 mm | 4 mm | 4 mm | 0.89 µg/mL (≈ 2.87 µM) |  |  |  | 
O=C(/C=C/c1ccc(-n2ccnc2)cc1)c1c(Cl)cccc1Cl | 47.7% | 20 mm | 6 mm | 7 mm | 4 mm | 0.67 µg/mL (≈ 1.95 µM) |  |  |  | 
O=C(/C=C/c1ccc(-n2ccnc2)cc1)c1ccc(Cl)cc1 | 90.1% | 20 mm | 9 mm | 10 mm | 8 mm | 0.92 µg/mL (≈ 2.98 µM) |  |  |  | 
O=C(/C=C/c1ccc(-n2ccnc2)cc1)c1ccc(I)cc1 | 40.4% | 10 mm | 2 mm | 3 mm | 2 mm | 0.92 µg/mL (≈ 2.3 µM) |  |  |  | 
O=C(/C=C/c1ccc(-n2ccnc2)cc1)c1ccccc1Br | 76% | 18 mm | 2 mm | 3 mm | 4 mm | 0.86 µg/mL (≈ 2.43 µM) |  |  |  | 
O=C(/C=C/c1ccc(-n2ccnc2)cc1)c1ccccc1Cl | 70.4% | 19 mm | 5 mm | 5 mm | 5 mm | 0.93 µg/mL (≈ 3.01 µM) |  |  |  | 
CCCOC(=O)c1cc(O)c(O)c(O)c1 | 91.3% |  |  |  |  |  |  |  |  | 
O=C(/C=C/c1ccc(-n2ccnc2)cc1)c1cccc(F)c1F | 16.7% | 19 mm | 4 mm | 3 mm | 4 mm | 0.83 µg/mL (≈ 2.67 µM) |  |  |  | 
O=C(/C=C/c1ccc(-n2ccnc2)cc1)c1ccc(F)cc1 | 64.5% | 1 mm | 1 mm | 1 mm | 2 mm | 0.71 µg/mL (≈ 2.43 µM) |  |  |  | 
O=C(/C=C/c1ccc(-n2ccnc2)cc1)c1cccc(O)c1 | 8.65% | 5 mm | 6 mm | 5 mm | 5 mm | 0.96 µg/mL (≈ 3.31 µM) |  |  |  | 
COc1ccc(C(=O)/C=C/c2ccc(-n3ccnc3)cc2)cc1 | 66% | 17 mm | 6 mm | 6 mm | 3 mm | 0.98 µg/mL (≈ 3.22 µM) |  |  |  | 
COc1cccc(C(=O)/C=C/c2ccc(-n3ccnc3)cc2)c1 | 83.9% | 16 mm | 8 mm | 7 mm | 3 mm | 0.98 µg/mL (≈ 3.22 µM) |  |  |  | 
O=C(/C=C/c1ccc(-n2ccnc2)cc1)c1ccc(Br)cc1 | 42.1% | 18 mm | 9 mm | 8 mm | 4 mm | 0.86 µg/mL (≈ 2.43 µM) |  |  |  | 
COc1ccc(C(=O)/C=C/c2ccc(-n3ccnc3)cc2)cc1OC | 51% | 10 mm | 4 mm | 4 mm | 3 mm | 0.82 µg/mL (≈ 2.45 µM) |  |  |  | 
C[C@@H]1[C@H](O)[C@@H](C)/C=C/C=C/C=C/C=C/C=C/C=C/C=C/[C@H](O[C@@H]2O[C@H](C)[C@@H](O)[C@H](N)[C@@H]2O)C[C@@H]2O[C@](O)(C[C@@H](O)C[C@@H](O)[C@H](O)CC[C@@H](O)C[C@@H](O)CC(=O)O[C@H]1C)C[C@H](O)[C@H]2C(=O)O [AMPHOTERICIN B] |  |  |  |  |  | 0.56 µg/mL (≈ 0.606 µM) |  |  |  | 
O=C(/C=C/c1ccc(-n2ccnc2)cc1)c1ccc(Cl)cc1Cl | 3.3% | 15 mm | 2 mm | 4 mm | 1 mm | 0.72 µg/mL (≈ 2.1 µM) |  |  |  | 
